Screens (PubChem)
Autophagy mod = modulators of autophagy | calls only at 10 µM (by protocol) | AID 463193 | hit rate 0.98% among 190,000 | MEF GFP-LC3 puncta imaging; test concentration mostly 10 µM;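 active = percentage of spot-positive cells more than 3 SD above its plate mean, without a fluorescence outlier flag or 80% toxicity; inconclusive = no clear call, values can overlap the other calls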;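 note: spot-positive cell cutoff set from DMSO-treated cells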
RBBP9 inh = inhibitors of human serine hydrolase RBBP9; O75884; recombinant RBBP9, FP-Rh probe fluorescence polarization; inhibition, % at 7.94 µM; hit rate 0.2% among 220,000; AID 1515;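 active = inhibition above the campaign mean of all tested compounds plus 3 SD, cut at about 14% in these data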;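 note: plate controls were DMSO wells with RBBP9 for no effect and wells lacking RBBP9 protein for full effect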
Target sequence (O75884 whole entry, looked up): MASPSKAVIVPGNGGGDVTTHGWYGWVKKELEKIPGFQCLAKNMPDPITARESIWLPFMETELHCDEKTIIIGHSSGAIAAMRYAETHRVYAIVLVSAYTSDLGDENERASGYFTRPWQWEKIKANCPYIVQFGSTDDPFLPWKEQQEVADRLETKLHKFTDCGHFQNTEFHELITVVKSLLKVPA
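Assay system: recombinant human RBBP9; Reagent: Serine-hydrolase probe FP-Rh, 375 nM pre-mixing; Doses: 7.94 µM single dose, 0.794% DMSO; Incubation: 30 min then 45 min, 25 °C; Detection: fluorescence polarization (mP), excitation 525 nm, emission 598 nm; Evaluation: percent inhibition from mP, scaled between DMSO and no-protein wells.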
PKD1 kinase inh = inhibitors of human PKD1 kinase; Q15139; PKD1 kinase fluorescence polarization assay; inhibition, % (test concentration not listed); hit rate 0.056% among 200,000; AID 797; in the data active = inhibition above about 50%
Insulin prom up = MIN6 insulin promoter up-regulation; MIN6 insulin promoter-GFP reporter, high-content imaging; active compounds read high; z-score at 5 µM; hit rate 0.3% among 190,000; AID 1625;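 active = z-score above 3 at 5 µM with at least 500 cells counted in the well; inconclusive = wells under 500 cells, flagged as cytotoxic or low count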
Arbovirus inh = blocks arbovirus infection. arbovirus infection cell-based antiviral screen. inhibition, % at 10 µM. hit rate 0.37% among 200,000. AID 1251; in the data active = inhibition above about 30%
INS promoter inh = TRM-6 insulin promoter activity inhibition. inhibition, % at 2 µM. TRM-6 cells (human fetal islet line), insulin promoter-eGFP reporter, imaging; reporter expression induced with tamoxifen. hit rate 0.9% among 130,000. AID 1273;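 active = inhibition above the mean plus 3 SD, with well images judged a real hit on visual review, cut at about 60% in these data, passing the limit was not always enough; inconclusive = inhibition over the cutoff but images rejected on review; inactive = inhibition not above the cutoff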
The depositor's hits bear a star; i = inactive; ? = inconclusive; . = no result shown; + = active, no number. The list is not random: actives were taken first. Their share in the collection is about 2.1%.

SMILES	Autophagy mod	RBBP9 inh	PKD1 kinase inh	Insulin prom up	Arbovirus inh	INS promoter inh
O=C(CCCCCNC(=O)c1ccccc1)N/N=C/c1ccccc1O	i	1	-12	.	-9	-20
CCCCNC(=S)N/N=C/c1sccc1C	i	-7	-2	0.63	-1	-21
O=C(CN1C(=O)CCC1=O)NC(=O)NC1CCCC1	.	2	.	0.4	.	.
COc1ccc(-n2ncc3c(NCc4ccc5c(c4)OCO5)ncnc32)cc1	i	-4	-1	1.3	1	75*
Cc1onc(-c2ccccc2)c1C(=O)Nc1ccc(S(=O)(=O)N2CCCC2)cc1	i	-11	-5	-1.4	-6	78*
CS(=O)(=O)N1CCC(C(=O)Nc2ccc(OCc3ccccc3)cc2)CC1	i	2	0	0.01	-6	71*
COc1cc(C(C[N+](=O)[O-])c2c(C)[nH]c3ccccc23)ccc1O (stereo not given)	+	-1	2	0.38	5	12
Nc1cc(-c2ccc(Br)cc2)nn1Cc1ccccc1	i	-2	0	-0.53	-14	.
Cc1c(N2C(=O)c3cccc4cccc(c34)C2=O)c(=O)n(-c2ccccc2)n1C	i	1	1	0.73	6	69*
CCCCNC(=O)COC(=O)c1ccc(C)c(NC(=O)c2ccco2)c1	i	-5	5	-0.97	9	67
N=c1n(CCN2CCCCC2)c2ccccc2n1CC(O)c1cccc(Br)c1 (stereo not given)	i	5	5	.	-46	-7
CCOC(=O)c1c(-c2ccc(C)cc2)csc1NC(=O)/C(C#N)=C/c1ccc(O)c(OC)c1	+	4	-9	.	4	-167
Cc1ccc(CSc2nnc(-c3ccncc3)n2N)cc1	.	1	.	0.34	.	.
CC(=O)N1CCc2cc(S(=O)(=O)N3c4ccccc4CC3C)ccc21 (stereo not given)	+	5	-10	-0.36	-18	-26
CCc1ccc(NC(=S)N2CCCCCCC2)cc1	i	-5	-8	0.19	20	79*
C=CC[C@@H]1C=C[C@H](O/N=C/[C@@H](NS(=O)(=O)c2ccc(C)cc2)[C@H](C)/C=C/CC(=O)OC)[C@@H](CO)O1	i	-4	-14	0.22	3	-57
CC(C)Cc1cc(C(=O)O)c2ccccc2n1	i	-10	-7	.	.	-200
C=CCNc1nc(Nc2ccc([N+](=O)[O-])cc2)nc(N2CCCC2)n1	i	1	1	-0.48	-18	59
Cc1oc2c(c1C(=O)Nc1cccc(C(=O)O)c1)CCCC2	i	-1	-3	.	10	66*
CSc1nc2ccccc2cc1/C=C(\C#N)c1cccc(Cl)c1	+	-6	-14	-0.13	-19	-18
COc1cc(OC)cc(C(=O)NC(=S)Nc2ccc3c4c(cccc24)CC3)c1	i	2	-10	1.2	-15	-41
Cc1cc(C)nc(SCc2ccc(C(=O)N/N=C/C3CCCCC3)cc2)n1	+	-12	-10	-0.25	-5	.
O=C1C(Nc2ccc(O)cc2)=C/C(=N/S(=O)(=O)c2cccs2)c2ccccc21	+	5	-5	-4.4	-36	.
Cc1noc(C)c1C(=O)NC(C)C1CCCO1 (stereo not given)	i	-13	-3	0.16	1	89*
O=[N+]([O-])c1ccc(N/N=C\c2ccccc2OCc2ccccc2)cc1	+	-1	-4	2.4	1	-27
Cc1c(NC(=O)c2cc(C3CC3)on2)c(=O)n(-c2ccccc2)n1C	+	-6	-4	-0.28	1	.
CCNC(=O)CON=C1c2ccccc2-c2ccccc21	+	-3	11	0.4	-7	-23
CCOC(=O)c1nn(-c2ccccc2C)c2nc(Nc3ccccc3)cc(=O)n12	i	-5	3	?	7	-46
CN(CCCC[C@H](CNCc1ccc(-c2ccccc2)cc1)N1C[C@H](c2ccccc2)N(CCc2ccc(Cl)c(Cl)c2)C(=O)C1=O)Cc1ccc(-c2ccccc2)cc1	.	.	.	0.6	.	.
COc1ccc2nc(N/C(N)=N/C(=S)Nc3ccccc3)nc(C)c2c1	i	-14	-5	.	0	14
